Published values collected from several papers.
Each line is one published result; the experiments were not run side by side.
LRRK2: Leucine-rich repeat serine/threonine-protein kinase 2 (LRRK2, Homo sapiens, UniProt Q5S007)
LRRK2 G2019S: Leucine-rich repeat serine/threonine-protein kinase 2 (LRRK2, Homo sapiens, UniProt Q5S007, G2019S)

CC(C)(C)c1cc(C=C(C#N)C#N)cc(Br)c1O
remaining activity (LRRK2; enzyme activity, inhibitor; 0.5 µM): 109%

C#Cc1n[nH]c2c(-c3cn(C(C)c4ccccn4)c(=O)[nH]c3=O)cc(F)cc12 (stereo not drawn)
inhibition (LRRK2; enzyme activity, inhibitor; 1 µM): -0.2%

Cn1cc(-c2cccc(N3CCc4c(sc5c4CC(C)(C)C5)C3=O)c2CO)cc(Nc2ccncn2)c1=O
inhibition (LRRK2; enzyme activity, inhibitor; 1 µM): -1%

Nc1ncc(-c2nc(N3CCOCC3)nc(N3CCOCC3)n2)c(C(F)F)n1
remaining binding (LRRK2 G2019S; binding, competition with immobilised ligand; 10 µM): 91%

Cn1cncc1[C@@](O)(COc1ccc(C#N)cc1-c1ccc(OC(F)(F)F)cc1)c1ccc(C#N)cc1
remaining binding (LRRK2 G2019S; cell-free assay, competition with immobilised ligand; 1 µM): 91%

Cc1nn(C)cc1-c1nc2c(N3CCN(Cc4ccc(Cl)cc4)CC3)c(Cl)cnc2[nH]1
remaining binding (LRRK2 G2019S; binding, competition with immobilised ligand; 1 µM): 85%

COc1ncccc1-c1cnn2ccc(N3CCN(C(=O)OC(C)C)CC3)nc12
remaining binding (LRRK2; binding, competition with immobilised ligand; 1 µM): 87%

O=c1[nH]c2ccccc2n1C1CCN(Cc2ccc(-c3[nH]c4cc5ncnc5cc4nc3-c3ccccc3)cc2)CC1
remaining signal (LRRK2; cell-free assay; 0.5 µM): 103%

N#CC1(c2ccccn2)CCN(Cc2cc(C(=O)O)c(=O)n3ccccc23)CC1
remaining binding (LRRK2 G2019S; cell-free assay, competition with immobilised ligand; 1 µM): 100%
